Source: ChEMBL document CHEMBL1687936, “Radiosynthesis and biological evaluation of L- and D-S-(3-[18F]fluoropropyl)homocysteine for tumor imaging using positron emission tomography” (J Med Chem, 2011)

Legend:
Muscle tissue [1] = experiment: Biodistribution in muscle of BALB/c nude mouse xenografted with human A375 cells at 0.8 to 1 MBq, iv after 60 mins by gamma-counter; type: ADME, organism-based, A-375; conditions: in vivo, 1 h
In short: (§1)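 Female Balb/c nude mice with s.c. A375 flank tumors, studied 26 days after tumor induction. Tracer 0.8-1 MBq in 100 μL saline given i.v. Groups of n = 5 killed at 15, 30, 60 and 120 min. Organs weighed and counted in a γ-counter against dilutions of the injected dose. Values are % ID/g wet tissue, mean ± SD.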

Lung [2] = experiment: Biodistribution in lungs of BALB/c nude mouse xenografted with human A375 cells at 0.8 to 1 MBq, iv after 120 mins by gamma-counter; type: ADME, organism-based, A-375; conditions: in vivo, 2 h; in short: as §1
Pancreas [3] = experiment: Biodistribution in pancreas of BALB/c nude mouse xenografted with human A375 cells at 0.8 to 1 MBq, iv after 120 mins by gamma-counter; type: ADME, organism-based, A-375; conditions: in vivo, 2 h; in short: as §1
Lung [4] = experiment: Biodistribution in lungs of BALB/c nude mouse xenografted with human A375 cells at 0.8 to 1 MBq, iv after 60 mins by gamma-counter; type: ADME, organism-based, A-375; conditions: in vivo, 1 h; in short: as §1
Pancreas [5] = experiment: Metabolic stability in pancreas of BALB/c nude mouse xenografted with human A375 cells assessed as radioactivity after 1 hrs by HPLC analysis; type: ADME, tissue-based, A-375; conditions: in vivo
In short: (§2)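 A375-tumored Balb/c nude mice received 18-20 MBq tracer iv. Plasma and urine were spiked with unlabeled FPHCys and KF and injected directly; tissues were sonicated in saline with carrier and centrifuged at 6000g. Radio-HPLC on C18 with methanol/phosphate buffer pH 6 gave intact fraction as authentic peak over total activity, at 0.25, 1 and 2 h.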

HT-29 = experiment: Cellular uptake in human HT-29 cells assessed as accumulation per 10^5 cells after 4 hours by gamma-counter; type: ADME, cell-based; conditions: ht-29, 4 h
In short: (§3)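 Cells seeded at 2.5 × 10^5 per well in RPMI-1640 with 10% FBS and 2 mM L-glutamine, attached overnight, then washed with warm PBS. Incubated at 37 °C with 0.37 MBq [18F]tracer in PBS for 2–240 min. Cells washed with ice-cold PBS, lysed in 0.2 N NaOH and counted by γ-counter. Read as % applied dose per 10^5 cells, decay-corrected, n = 3.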

[6] = Metabolic stability in urine of BALB/c nude mouse xenografted with human A375 cells assessed as radioactivity after 2 hrs by HPLC analysis; type: ADME, tissue-based, A-375; conditions: in vivo; in short: as §2
Brain = experiment: Metabolic stability in brain of BALB/c nude mouse xenografted with human A375 cells assessed as radioactivity after 1 hrs by HPLC analysis; type: ADME, tissue-based, A-375; conditions: in vivo; in short: as §2
A-375 [7] = experiment: Drug uptake in human A375 cells in presence of amino acid transport system A inhibitor MeAIB; type: ADME, cell-based
In short: (§4)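 Cells were prepared as for the uptake assay and preincubated at 37 °C with inhibitor at 12.5 mmol/L in PBS; controls received PBS. 0.37 MBq [18F]tracer was added and incubated 30 min at 37 °C. Cells were washed cold, lysed and γ-counted. Uptake is given as % of the control group, n = 3.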

[8] = Metabolic stability in human A375 cells xenografted in BALB/c nude mouse assessed as radioactivity after 0.25 to 2 hrs by HPLC analysis; type: ADME, cell-based, A-375; conditions: in vivo; in short: as §2
Pancreas [9] = experiment: Metabolic stability in pancreas of BALB/c nude mouse xenografted with human A375 cells assessed as radioactivity after 0.25 to 1 hrs by HPLC analysis; type: ADME, tissue-based, A-375; conditions: in vivo; in short: as §2
Kidney [10] = experiment: Biodistribution in kidney of BALB/c nude mouse xenografted with human A375 cells at 0.8 to 1 MBq, iv after 60 mins by gamma-counter; type: ADME, organism-based, A-375; conditions: in vivo, 1 h; in short: as §1
[11] = Metabolic stability in human A375 cells xenografted in BALB/c nude mouse assessed as radioactivity after 0.25 by HPLC analysis; type: ADME, cell-based, A-375; conditions: in vivo; in short: as §2
A-375 [12] = experiment: Cellular uptake in human A375 cells after 2 mins by gamma-counter; type: ADME, cell-based; conditions: a-375, 2 min
In short: (§5)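 A375 cells grown in RPMI-1640 with 10% FBS and 2 mM L-glutamine; 2.5×10^5 seeded per well overnight, counts done in triplicate. After a warm PBS wash, cells got 0.37 MBq tracer in 500 μL PBS at 37 °C. Stopped with ice-cold PBS wash, lysed in 0.2 N NaOH, counted in a γ-counter. Decay-corrected % applied dose per 10^5 cells, mean ± SD, n = 3.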

Muscle tissue [13] = experiment: Biodistribution in muscle of BALB/c nude mouse xenografted with human A375 cells at 0.8 to 1 MBq, iv after 120 mins by gamma-counter; type: ADME, organism-based, A-375; conditions: in vivo, 2 h; in short: as §1
A-375 [14] = experiment: Cellular uptake in human A375 cells assessed as accumulation per 10^5 cells after 60 mins by gamma-counter; type: ADME, cell-based; conditions: a-375, 1 h; in short: as §3
[15] = Metabolic stability in human A375 cells xenografted in BALB/c nude mouse assessed as radioactivity after 2 by HPLC analysis; type: ADME, cell-based, A-375; conditions: in vivo; in short: as §2
Blood [16] = experiment: Biodistribution in blood of BALB/c nude mouse xenografted with human A375 cells at 0.8 to 1 MBq, iv after 120 mins by gamma-counter; type: ADME, organism-based, A-375; conditions: in vivo, 2 h; in short: as §1
Kidney [17] = experiment: Biodistribution in kidney of BALB/c nude mouse xenografted with human A375 cells at 0.8 to 1 MBq, iv after 15 mins by gamma-counter; type: ADME, organism-based, A-375; conditions: in vivo, 0.25 h; in short: as §1
Bone [18] = experiment: Biodistribution in bone of BALB/c nude mouse xenografted with human A375 cells at 0.8 to 1 MBq, iv after 30 mins by gamma-counter; type: ADME, organism-based, Bone element, A-375; conditions: in vivo, 0.5 h; in short: as §1
Spleen = experiment: Biodistribution in spleen of BALB/c nude mouse xenografted with human A375 cells at 0.8 to 1 MBq, iv after 60 mins by gamma-counter; type: ADME, organism-based, A-375; conditions: in vivo, 1 h; in short: as §1
[19] = Biodistribution in tumor of BALB/c nude mouse xenografted with human A375 cells at 0.8 to 1 MBq, iv after 15 mins by gamma-counter; type: ADME, organism-based, Neoplasm, A-375; conditions: in vivo, 0.25 h; in short: as §1
Pancreas [20] = experiment: Biodistribution in pancreas of BALB/c nude mouse xenografted with human A375 cells at 0.8 to 1 MBq, iv after 15 mins by gamma-counter; type: ADME, organism-based, A-375; conditions: in vivo, 0.25 h; in short: as §1
Heart = experiment: Biodistribution in heart of BALB/c nude mouse xenografted with human A375 cells at 0.8 to 1 MBq, iv after 15 mins by gamma-counter; type: ADME, organism-based, A-375; conditions: in vivo, 0.25 h; in short: as §1
Blood [21] = experiment: Biodistribution in blood of BALB/c nude mouse xenografted with human A375 cells at 0.8 to 1 MBq, iv after 30 mins by gamma-counter; type: ADME, organism-based, A-375; conditions: in vivo, 0.5 h; in short: as §1
Pancreas [22] = experiment: Biodistribution in pancreas of BALB/c nude mouse xenografted with human A375 cells at 0.8 to 1 MBq, iv after 60 mins by gamma-counter; type: ADME, organism-based, A-375; conditions: in vivo, 1 h; in short: as §1
Lung [23] = experiment: Biodistribution in lungs of BALB/c nude mouse xenografted with human A375 cells at 0.8 to 1 MBq, iv after 15 mins by gamma-counter; type: ADME, organism-based, A-375; conditions: in vivo, 0.25 h; in short: as §1
Bone [24] = experiment: Biodistribution in bone of BALB/c nude mouse xenografted with human A375 cells at 0.8 to 1 MBq, iv after 60 mins by gamma-counter; type: ADME, organism-based, Bone element, A-375; conditions: in vivo, 1 h; in short: as §1
A-375 [25] = experiment: Drug uptake in human A375 cells in presence of amino acid transport system L inhibitor BCH; type: ADME, cell-based; in short: as §4
A-375 [26] = experiment: Cellular uptake in human A375 cells after 15 mins by gamma-counter; type: ADME, cell-based; conditions: a-375, 0.25 h; in short: as §5
A-375 [27] = experiment: Cellular uptake in human A375 cells assessed as accumulation per 10^5 cells after 15 to 60 mins by gamma-counter; type: ADME, cell-based; in short: as §3
A-375 [28] = experiment: Cellular uptake in human A375 cells after 15 to 60 mins by gamma-counter; type: ADME, cell-based; in short: as §5

**Q.** For `Cl.N[C@@H](CCSCCC[18F])C(=O)O`, which Drug uptake (Muscle tissue [1]) is on record?
**A.** 2.52 % ID/g

**Q.** And the Drug uptake (Lung [2])?
**A.** 1.63 % ID/g

**Q.** What about the Drug uptake (Pancreas [3]) of the same compound?
**A.** 3.77 % ID/g

**Q.** And the Drug uptake (Lung [4])?
**A.** 2.62 % ID/g

**Q.** What about the Stability (Pancreas [5]) of the same compound?
**A.** 30%

**Q.** What about the Drug uptake (HT-29) of the same compound?
**A.** 2%

**Q.** And the Stability [6]?
**A.** < 4%

**Q.** And the Stability (Brain)?
**A.** 90%

**Q.** And the Drug uptake (A-375 [7])?
**A.** Active

**Q.** And the Stability [8]?
**A.** 82%

**Q.** What about the Stability (Pancreas [9]) of the same compound?
**A.** 85%

**Q.** What about the Drug uptake (Kidney [10]) of the same compound?
**A.** 5.96 % ID/g

**Q.** And the Stability [11]?
**A.** 90%

**Q.** What about the Drug uptake (A-375 [12]) of the same compound?
**A.** > 50%

**Q.** What about the Drug uptake (Muscle tissue [13]) of the same compound?
**A.** 1.52 % ID/g

**Q.** And the Drug uptake (A-375 [14])?
**A.** 9%

**Q.** And the Stability [15]?
**A.** 78%

**Q.** And the Drug uptake (Blood [16])?
**A.** 1.38 % ID/g

**Q.** What about the Drug uptake (Kidney [17]) of the same compound?
**A.** 15.4 % ID/g

**Q.** What about the Drug uptake (Bone [18]) of the same compound?
**A.** 3.5 % ID/g

**Q.** And the Drug uptake (Spleen)?
**A.** 2.11 % ID/g

**Q.** What about the Drug uptake [19] of the same compound?
**A.** 9.41 % ID/g

**Q.** What about the Drug uptake (Pancreas [20]) of the same compound?
**A.** 14.3 % ID/g

**Q.** And the Drug uptake (Heart)?
**A.** 5.08 % ID/g

**Q.** And the Drug uptake (Blood [21])?
**A.** 4.44 % ID/g

**Q.** And the Drug uptake (Pancreas [22])?
**A.** 6.97 % ID/g

**Q.** What about the Drug uptake (Lung [23]) of the same compound?
**A.** 5.21 % ID/g

**Q.** What about the Drug uptake (Bone [24]) of the same compound?
**A.** 2.31 % ID/g

**Q.** What does the source list for `Cl.N[C@H](CCSCCC[18F])C(=O)O`?
**A.** Drug uptake (Muscle tissue [1]): 1.44 % ID/g; Drug uptake (Lung [2]): 0.85 % ID/g; Drug uptake (A-375 [25]): Not Active; Drug uptake (Pancreas [3]): 1.43 % ID/g; Drug uptake (A-375 [26]): Active; Drug uptake (Lung [4]): 1.55 % ID/g; Drug uptake (HT-29): 1.6%; Drug uptake (A-375 [27]): 6.8%; Stability (Brain): 90%; Drug uptake (A-375 [7]): Active; Stability [8]: 82%; Stability (Pancreas [9]): 85%; Drug uptake (Kidney [10]): 2.75 % ID/g; Drug uptake (Muscle tissue [13]): 0.63 % ID/g; Drug uptake (Blood [16]): 0.89 % ID/g; Drug uptake (A-375 [28]): Active; Drug uptake (Kidney [17]): 12.2 % ID/g; Drug uptake (Bone [18]): 2.29 % ID/g; Drug uptake (Spleen): 0.95 % ID/g; Drug uptake [19]: 6.01 % ID/g; Drug uptake (Pancreas [20]): 37.1 % ID/g; Drug uptake (Heart): 3.92 % ID/g; Drug uptake (Blood [21]): 2.51 % ID/g; Drug uptake (Pancreas [22]): 4.79 % ID/g; Drug uptake (Lung [23]): 4.11 % ID/g; Drug uptake (Bone [24]): 1.63 % ID/g
